Experimental data reported in ChEMBL document CHEMBL3864174, “Scaffold-Hopping of Aurones: 2-Arylideneimidazo[1,2-a]pyridinones as Topoisomerase IIα-Inhibiting Anticancer Agents” (ACS Med Chem Lett, 2016).
The source made the active and inactive calls. The calls are words filed in the database; no cut-off is given here.

Assays:
[1] = Downregulation of p53 expression in human MCF7 cells at 50 nM after 48 hrs by Western blot analysis relative to control; assay type: functional, cell-based
MCF7 [2] = assay: Induction of apoptosis in human MCF7 cells assessed as decrease in BCL-XL expression at 50 nM after 48 hrs by Western blot analysis relative to control; assay type: functional
[3] = Downregulation of p21 expression in human MCF7 cells at 75 nM after 48 hrs by Western blot analysis relative to control; assay type: functional, cell-based
[4] = Cytotoxicity against African green monkey Vero cells assessed as reduction in colony formation after 48 hrs by crystal violet-staining based assay; assay type: toxicity, cell-based; conditions: chlorocebus sabaeus
MCF7 [5] = assay: Induction of apoptosis in human MCF7 cells assessed as increase in 17 kDa caspase-3 expression at 50 nM after 48 hrs by Western blot analysis relative to control; assay type: functional
Procedure, shortened: (§1)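 Western blot of MCF-7 lysates after treatment across a concentration series. Probes were CDK1, pCDK1 (Thr 161) and cleaved caspase 3 (17 kDa). Bands were quantified by densitometry as fold change versus untreated control, with at least three repeats.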

[6] = Downregulation of CDK1 expression in human MCF7 cells at 50 nM after 48 hrs by Western blot analysis relative to control; assay type: functional, cell-based; procedure, shortened: as §1
[7] = Binding affinity to DNA (unknown origin) assessed as occurrence of hypochromism after 1 hr by UV-Vis spectrophotometric analysis
Procedure, shortened: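 UV absorption of DNA near 260 nm, recorded with and without increasing compound concentrations; hypochromism was taken as the binding read-out.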

MCF7 [8] = assay: Inhibition of alpha tubulin in human MCF7 cells assessed as formation of abnormal mitotic spindle at 50 to 75 uM by FITC/propidium iodide-staining based assay; assay type: cell-based
Procedure, shortened: (§2)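 MCF-7 cells were immunostained for α-tubulin with FITC and counterstained with propidium iodide for nuclei. Merged images were inspected for assembly distortion and abnormal mitotic spindles.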

[9] = Cytotoxicity against human MDA-MB-231 cells assessed as reduction in cell viability after 48 hrs by MTT assay; assay type: functional, cell-based; conditions: MDA-MB-231, 48 h
[10] = Inhibition of tubulin polymerization in human MCF7 cells assessed as suppression of protein assembly after 15 mins by spectrophotometric analysis; assay type: cell-based
MCF7 [11] = assay: Induction of apoptosis in human MCF7 cells assessed as nuclear fragmentation up to 75 nM after 48 hrs by DAPI-nuclear staining based fluorescent microscopic analysis relative to control; assay type: functional, cell-based
Procedure, shortened: (§3)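 MCF-7 cells exposed to increasing compound concentrations for 48 h before DAPI was added. Nuclei were scored for chromatin condensation and fragmentation, counted as apoptotic nuclei versus untreated cells.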

MCF7 [12] = assay: Antiinvasive activity in human MCF7 cells assessed as reduction in number of invaded colonies at 25 to 75 nM after 48 hrs by crystal violet-staining based colony counting; assay type: functional, cell-based
Procedure, shortened: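 Matrigel invasion assay in MCF-7 cells exposed to rising compound concentrations; read-out is the number of invaded colonies versus an untreated control.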

MCF7 [13] = assay: Inhibition of topoisomerase in human MCF7 cell nuclear lysates assessed as reduction in relaxation of supercoiled plasmid DNA NFkB substrate at 10 to 75 nM after 30 mins by ethidium bromide-staining based agarose gel electrophoresis
Procedure, shortened: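 Ex vivo topoisomerase assay using MCF-7 nuclear lysate with NFkB plasmid as substrate. Compound ranged from 10 nM to 75 nM, with lanes for plasmid alone and untreated lysate, and an etoposide lane at 45 µM.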

[14] = biological target: Cyclin-dependent kinase 1 (Homo sapiens) (UniProt P06493); assay: Inhibition of CDK1 phosphorylation at Thr-161 residue in human MCF7 cells at 75 nM after 48 hrs by Western blot analysis relative to control; assay type: cell-based; procedure, shortened: as §1
MCF7 [15] = assay: Induction of apoptosis in human MCF7 cells assessed as increase in apoptotic nuclei at 75 nM after 48 hrs by DAPI-nuclear staining based fluorescent microscopic analysis relative to control; assay type: functional; procedure, shortened: as §3
MCF7 [16] = assay: Induction of apoptosis in human MCF7 cells assessed as increase in 17 kDa caspase-3 expression at 75 nM after 48 hrs by Western blot analysis relative to control; assay type: functional; procedure, shortened: as §1
MCF7 [17] = assay: Induction of apoptosis in human MCF7 cells assessed as 19 kDa caspase-3 expression level at 50 nM after 48 hrs by Western blot analysis relative to control; assay type: functional
MCF7 [18] = assay: Cytotoxicity against human MCF7 cells assessed as reduction in colony formation after 48 hrs by crystal violet-staining based assay; assay type: functional, cell-based
[19] = Cell cycle arrest in human MCF7 cells assessed as accumulation at subG1 phase at 100 nM after 48 hrs by propidium iodide-staining based FACS analysis (reference value: 0.8 +/- 0.1 %); assay type: functional
MCF7 [20] = assay: Induction of apoptosis in human MCF7 cells assessed as 19 kDa caspase-3 expression level at 75 nM after 48 hrs by Western blot analysis relative to control; assay type: functional
MCF7 [21] = assay: Induction of apoptosis in human MCF7 cells assessed as increase in BAX expression at 50 nM after 48 hrs by Western blot analysis relative to control; assay type: functional
MCF7 [22] = assay: Inhibition of alpha tubulin in human MCF7 cells assessed as distortion in tubulin assembly at 50 to 75 uM by FITC/propidium iodide-staining based assay; assay type: cell-based; procedure, shortened: as §2
MCF7 [23] = assay: Induction of apoptosis in human MCF7 cells assessed as increase in caspase-3 expression at 50 to 75 nM after 48 hrs by TRITC/DAPI-staining based fluorescent microscopic analysis; assay type: functional, cell-based
Procedure, shortened: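 Caspase 3 immunocytochemistry in MCF-7 cells after increasing compound concentrations. Signal was expressed as densitometric fold change versus untreated control, with at least three repeats.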

MCF7 [24] = assay: Induction of apoptosis in human MCF7 cells assessed as increase in BAX expression at 75 nM after 48 hrs by Western blot analysis relative to control; assay type: functional
[25] = Downregulation of CDK1 expression in human MCF7 cells at 75 nM after 48 hrs by Western blot analysis relative to control; assay type: functional, cell-based; procedure, shortened: as §1
MCF7 [26] = assay: Induction of apoptosis in human MCF7 cells assessed as chromatin condensation up to 75 nM after 48 hrs by DAPI-nuclear staining based fluorescent microscopic analysis relative to control; assay type: functional, cell-based; procedure, shortened: as §3
[27] = biological target: DNA topoisomerase 2-alpha (Homo sapiens) (UniProt P11388); assay: Inhibition of human Topo2alpha-mediated kDNA decatenation at 100 uM after 30 mins by SDS-based agarose gel electrophoresis
[28] = biological target: DNA topoisomerase 2-alpha (Homo sapiens) (UniProt P11388); assay: Poison activity at human Topo2alpha using pUC19 as substrate assessed as DNA cleavage-complex formation at 100 uM measured after 20 mins by ethidium bromide staining based SDS-agarose gel electrophoresis
MCF7 [29] = assay: Induction of apoptosis in human MCF7 cells assessed as decrease in BCL-XL expression at 75 nM after 48 hrs by Western blot analysis relative to control; assay type: functional
[30] = Downregulation of p21 expression in human MCF7 cells at 50 nM after 48 hrs by Western blot analysis relative to control; assay type: functional, cell-based
[31] = Cell cycle arrest in human MCF7 cells assessed as accumulation at G2/M phase at 50 nM after 48 hrs by propidium iodide-staining based FACS analysis (reference value: 41 +/- 2.8 %); assay type: functional
[32] = biological target: Cyclin-dependent kinase 1 (Homo sapiens) (UniProt P06493); assay: Inhibition of CDK1 phosphorylation at Thr-161 residue in human MCF7 cells at 50 nM after 48 hrs by Western blot analysis relative to control; assay type: cell-based; procedure, shortened: as §1
[33] = Cytotoxicity against human MDA-MB-468 cells assessed as reduction in cell viability after 48 hrs by MTT assay; assay type: functional, cell-based; conditions: MDA-MB-468, 48 h
[34] = Cytotoxicity against African green monkey Vero cells assessed as cells growth inhibition after 48 hrs by MTT assay; assay type: toxicity, cell-based, Chlorocebus sabaeus
Procedure, shortened: (§4)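 MTT colorimetric assay. HEK-293T (kidney line) and VERO cells were tested, and the IC50 was taken as the concentration giving 50% growth inhibition.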

HEK-293T [35] = assay: (§5) Cytotoxicity against HEK293T cells assessed as cells growth inhibition after 48 hrs by MTT assay; assay type: functional, cell-based; conditions: Homo sapiens; procedure, shortened: as §4
[36] = as §5; assay type: functional, cell-based; conditions: Homo sapiens, HEK-293T; procedure, shortened: as §4
MCF7 [37] = assay: Cytotoxicity against human MCF7 cells assessed as cells growth inhibition after 48 hrs by MTT assay; assay type: functional, cell-based
HEK-293T [38] = assay: (§6) Cytotoxicity against HEK293T cells assessed as reduction in colony formation after 48 hrs by crystal violet-staining based assay; assay type: functional; conditions: Homo sapiens
[39] = as §6; assay type: functional; conditions: Homo sapiens, HEK-293T, read-out: LC50 (the source's name)
[40] = Downregulation of p53 expression in human MCF7 cells at 75 nM after 48 hrs by Western blot analysis relative to control; assay type: functional, cell-based

Chain of DNA topoisomerase 2-alpha (Homo sapiens) (P11388 whole entry): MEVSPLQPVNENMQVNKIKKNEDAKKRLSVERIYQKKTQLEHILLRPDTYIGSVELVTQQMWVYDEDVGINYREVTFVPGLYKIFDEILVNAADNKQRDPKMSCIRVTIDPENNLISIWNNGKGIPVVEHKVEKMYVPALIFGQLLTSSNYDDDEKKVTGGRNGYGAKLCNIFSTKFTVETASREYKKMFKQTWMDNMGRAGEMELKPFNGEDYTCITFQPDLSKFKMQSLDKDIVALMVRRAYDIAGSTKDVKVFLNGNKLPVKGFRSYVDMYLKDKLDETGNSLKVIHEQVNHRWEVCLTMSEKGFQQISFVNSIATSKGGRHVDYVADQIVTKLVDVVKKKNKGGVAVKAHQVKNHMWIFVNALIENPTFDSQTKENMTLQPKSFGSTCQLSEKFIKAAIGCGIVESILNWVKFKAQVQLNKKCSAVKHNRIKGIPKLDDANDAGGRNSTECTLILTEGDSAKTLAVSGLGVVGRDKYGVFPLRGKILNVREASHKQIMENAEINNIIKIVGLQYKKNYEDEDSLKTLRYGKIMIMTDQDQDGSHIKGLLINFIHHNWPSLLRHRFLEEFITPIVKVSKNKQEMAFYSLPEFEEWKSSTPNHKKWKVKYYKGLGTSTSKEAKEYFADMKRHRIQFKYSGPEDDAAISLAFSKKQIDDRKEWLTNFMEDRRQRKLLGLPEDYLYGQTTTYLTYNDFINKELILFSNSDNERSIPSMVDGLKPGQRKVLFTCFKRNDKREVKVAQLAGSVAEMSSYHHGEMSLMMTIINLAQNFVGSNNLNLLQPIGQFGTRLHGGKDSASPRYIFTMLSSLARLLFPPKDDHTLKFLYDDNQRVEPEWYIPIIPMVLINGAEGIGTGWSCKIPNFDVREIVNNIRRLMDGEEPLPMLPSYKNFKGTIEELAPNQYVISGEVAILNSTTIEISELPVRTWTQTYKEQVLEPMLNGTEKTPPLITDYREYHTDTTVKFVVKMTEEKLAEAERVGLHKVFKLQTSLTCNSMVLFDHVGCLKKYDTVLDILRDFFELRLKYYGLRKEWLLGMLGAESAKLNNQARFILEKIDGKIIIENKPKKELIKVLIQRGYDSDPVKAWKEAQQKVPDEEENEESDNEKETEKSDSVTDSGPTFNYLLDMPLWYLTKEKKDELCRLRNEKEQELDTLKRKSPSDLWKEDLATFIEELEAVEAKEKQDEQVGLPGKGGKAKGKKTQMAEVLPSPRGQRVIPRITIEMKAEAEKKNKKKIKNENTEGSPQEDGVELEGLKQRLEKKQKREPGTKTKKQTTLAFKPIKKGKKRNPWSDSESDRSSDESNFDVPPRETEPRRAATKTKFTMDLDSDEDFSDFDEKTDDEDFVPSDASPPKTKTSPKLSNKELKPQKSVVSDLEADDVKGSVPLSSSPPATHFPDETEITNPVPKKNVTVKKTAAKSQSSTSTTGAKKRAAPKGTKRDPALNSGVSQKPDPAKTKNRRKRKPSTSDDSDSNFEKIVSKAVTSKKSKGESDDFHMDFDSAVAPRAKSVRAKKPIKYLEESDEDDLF
Chain of Cyclin-dependent kinase 1 (Homo sapiens) (P06493 whole entry, looked up): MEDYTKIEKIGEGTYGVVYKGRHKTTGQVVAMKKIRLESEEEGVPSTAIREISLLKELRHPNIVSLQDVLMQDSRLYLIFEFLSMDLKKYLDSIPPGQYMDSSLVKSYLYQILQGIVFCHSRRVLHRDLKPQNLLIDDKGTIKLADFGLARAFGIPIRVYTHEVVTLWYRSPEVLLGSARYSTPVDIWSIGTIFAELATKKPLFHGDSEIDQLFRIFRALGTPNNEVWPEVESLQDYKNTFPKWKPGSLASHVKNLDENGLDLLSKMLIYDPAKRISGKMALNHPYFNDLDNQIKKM

For `COc1ccc(/C=C2\N=C3C=CC=CN3C2=O)cc1`, the fold change (FC) [1] was 1.4, the “fold change (FC)” value (MCF7 [2]) was 0.9 and the fold change (FC) [3] was 2.5. The CC50 at 48 h ([4]; Vero cells, read-out: LC50) was 1.5 µM, the Activity ([4]; vero, 48 h) was “Dose-dependent effect” and the “fold change (FC)” value (MCF7 [5]) was 1.6. The fold change (FC) [6] was 0.9, the Kb [7] was 2e+06 M⁻¹ and the inhibition (MCF7 [8]) was “Active”. The IC50 [9] was 0.064 µM, the IC50 [10] was 0.054 µM and the Activity (MCF7 [11]) was “Active”. For the same compound, the Activity (MCF7 [12]) was “Active”, the inhibition (MCF7 [13]) was “Active” and the fold change (FC) [14] was 2. The “fold change (FC)” value (MCF7 [15]) was over 6, the “fold change (FC)” value (MCF7 [16]) was 2 and the “fold change (FC)” value (MCF7 [17]) was 1.4. For the same compound, the Activity (MCF7 [18]) was “Dose-dependent effect”, the Activity [19] was 20.2% and the “fold change (FC)” value (MCF7 [20]) was 1.6. The “fold change (FC)” value (MCF7 [21]) was 1.2, the inhibition (MCF7 [22]) was “Active” and the Activity (MCF7 [23]) was “Dose-dependent effect”. For the same compound, the “fold change (FC)” value (MCF7 [24]) was 2, the fold change (FC) [25] was 0.2 and the Activity (MCF7 [26]) was “Active”. The inhibition [27] was “Active”, the Activity [28] was “Active” and the “fold change (FC)” value (MCF7 [29]) was 0.2. For the same compound, the fold change (FC) [30] was 1.4, the Activity [31] was 80.1% and the fold change (FC) [32] was 1.2. For the same compound, the IC50 [33] was 0.06 µM, the IC50 at 48 h ([34]; African green monkey (Chlorocebus sabaeus), Vero cells) was 1.5 µM and the “growth inhibition (GI)” value ([34]; chlorocebus sabaeus, vero, 48 h) was “Dose-dependent effect”. The “growth inhibition (GI)” value (HEK-293T [35]) was “Dose-dependent effect”, the IC50 [36] was 0.06 µM and the “growth inhibition (GI)” value (MCF7 [37]) was “Dose-dependent effect”. For the same compound, the Activity (HEK-293T [38]) was “Dose-dependent effect”, the CC50 [39] was 0.06 µM and the fold change (FC) [40] was 2.5.
